Where “and” joins values, the source holds several entries; their conditions need not be identical. Equal entries are not always repeated. Calls of active or inactive are those of the source. The calls are words filed in the database; no cut-off is given here.
Assays:
Mus musculus [1] = test: Percent change from vehicle in locomotor activity in mice at 0.3 mg/kg (ip) in 3 h; assay type: functional
Mus musculus [2] = test: Percent change from vehicle in locomotor activity in mice at 0.1 mg/kg (ip) in 1 h; assay type: functional
Mus musculus [3] = species: Mus musculus; test: Hour 1 ratio to cocaine was determined for locomotor activity in mice; assay type: functional
Mus musculus [4] = test: Percent change locomotor activity in mice at 1 mg/kg i.p. in 3 h.; assay type: functional; conditions: route intraperitoneal
In short: (§1)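 Mice habituated 1/2 h to photocell activity chambers, then injected ip with compound homogenized in 0.5% methyl cellulose (10 mL/kg); vehicle controls; N = 5 or 6 per dose. Photobeam interruptions recorded in 10-min bins for 4 h, grouped into 1-h bins; one-way ANOVA with Newman-Keuls post hoc test (p < 0.05).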

Mus musculus [5] = test: Percent change in locomotor activity in mice at 1 mg/kg i.p. in 4 h.; assay type: functional; conditions: route intraperitoneal; in short: as §1
[6] = biological target: T1, Sodium-dependent serotonin transporter (Rattus norvegicus, UniProt P31652); test: Binding affinity towards serotonin transporter 5-HTT was determined using [3H]paroxetine radioligand.
In short: (§2)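 Competition binding at the 5-HTT with 0.2 nM [3H]paroxetine (final concentration). Other procedures follow earlier published methods.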

Mus musculus [7] = test: Percent change from vehicle in locomotor activity in mice at 0.3 mg/kg (ip) in 2 h; assay type: functional
Rattus norvegicus [8] = test: Drug discrimination effect of compound in rats, expressed as percent of rats choosing the cocaine lever at dose 0.17 mg/kg (ip); assay type: functional
Mus musculus [9] = test: Percent change from vehicle in locomotor activity in mice at 0.3 mg/kg (ip) in 4 h; assay type: functional
Rattus norvegicus [10] = test: Drug discrimination effect of compound in rats, expressed as percent of rats choosing the cocaine lever at dose 0.1 mg/kg (ip); assay type: functional
[11] = biological target: Sodium-dependent dopamine transporter (Rattus norvegicus, UniProt P23977); test: Inhibitory concentration required to inhibit dopamine transporter DAT was determined by using [3H]WIN-35428 radioligand
In short: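 Competition binding at the DAT with 0.5 nM [3H]WIN35,428 (final concentration). Other procedures follow earlier published methods.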

[12] = biological target: T2, Norepinephrine transporter (Rattus norvegicus, UniProt Q9WTR4); test: Binding affinity towards norepinephrine transporter was determined using [3H]nisoxetine radioligand.
In short: (§3)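 Competition binding at the NET with 0.5 nM [3H]nisoxetine (final concentration). Other procedures follow earlier published methods.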

Mus musculus [13] = species: Mus musculus; test: Effective dose for locomotor activity in mice in the peak hour.; assay type: functional
[14] = biological target: T1, Sodium-dependent serotonin transporter; test: Inhibitory concentration required to inhibit serotonin transporter 5-HTT was determined by using [3H]paroxetine radioligand; in short: as §2
Mus musculus [15] = test: Percent change from vehicle in locomotor activity in mice at 0.3 mg/kg (ip) in 1 h; assay type: functional
Mus musculus [16] = test: Percent change in locomotor activity in mice at 1 mg/kg i.p. in 2 h.; assay type: functional; conditions: route intraperitoneal; in short: as §1
Mus musculus [17] = test: Percent change in locomotor activity in mice at 1 mg/kg i.p. in 1 h.; assay type: functional; conditions: route intraperitoneal
[18] = biological target: T2, Norepinephrine transporter; test: Inhibition of norepinephrine transporter (NET) determined using [3H]nisoxetine radioligand.; in short: as §3
Mus musculus [19] = test: Percent change from vehicle in locomotor activity in mice at 0.1 mg/kg (ip) in 2 h; assay type: functional
Rattus norvegicus [20] = test: Effective dose for drug discrimination effect in rat (ip); assay type: functional
In short: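 Cocaine-trained rat drug discrimination, FR10, 10-min sessions. Compound in 0.5% methyl cellulose given ip 15 min before session, usually to 7-8 rats per dose. Doses were raised from ≤20% to ≥80% cocaine-lever choice, capped at 30 mg/kg, >50% loss of pressing, or side effects.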

Mus musculus [21] = test: Percent change from vehicle in locomotor activity in mice at 0.1 mg/kg (ip) in 4 h; assay type: functional
Mus musculus [22] = test: Percent change from vehicle in locomotor activity in mice at 0.1 mg/kg (ip) in 3 h; assay type: functional
Rattus norvegicus [23] = test: Drug discrimination effect of compound in rats, expressed as percent of rats choosing the cocaine lever at dose 0.3 mg/kg (ip); assay type: functional
Mus musculus [24] = test: Percent change in locomotor activity in mice at 3 mg/kg i.p. in 3 h.; assay type: functional; conditions: route intraperitoneal; in short: as §1
Mus musculus [25] = test: Percent change in locomotor activity in mice at 3 mg/kg i.p. in 4 h.; assay type: functional; conditions: route intraperitoneal; in short: as §1
Mus musculus [26] = test: Percent change in locomotor activity in mice at 3 mg/kg i.p. in 1 h.; assay type: functional; conditions: route intraperitoneal; in short: as §1
Mus musculus [27] = test: Percent change in locomotor activity in mice at 3 mg/kg i.p. in 2 h.; assay type: functional; conditions: route intraperitoneal; in short: as §1
Mus musculus [28] = test: Percent change from vehicle in locomotor activity in mice at 30 mg/kg (ip) in 2 h; assay type: functional
Mus musculus [29] = test: Percent change from vehicle in locomotor activity in mice at 30 mg/kg (ip) in 3 h; assay type: functional
Mus musculus [30] = test: Percent change from vehicle in locomotor activity in mice at 10 mg/kg (ip) in 2 h; assay type: functional
Rattus norvegicus [31] = test: Drug discrimination effect of compound in rats, expressed as percent of rats choosing the cocaine lever at dose 1 mg/kg (ip); assay type: functional
Mus musculus [32] = species: Mus musculus; test: Effective dose was evaluated for locomotor activity in mice in the peak hour; No stimulation; assay type: functional, organism-based
Mus musculus [33] = test: Percent change from vehicle in locomotor activity in mice at 10 mg/kg (ip) in 1 h; assay type: functional
Rattus norvegicus [34] = test: Drug discrimination effect of compound in rats, expressed as percent of rats choosing the cocaine lever at dose 10 mg/kg (ip); assay type: functional
Rattus norvegicus [35] = test: Drug discrimination effect of compound in rats, expressed as percent of rats choosing the cocaine lever at dose 30 mg/kg (ip); assay type: functional
Mus musculus [36] = test: Percent change from vehicle in locomotor activity in mice at 30 mg/kg (ip) in 1 h; assay type: functional
Mus musculus [37] = test: Percent change from vehicle in locomotor activity in mice at 30 mg/kg (ip) in 4 h; assay type: functional
Mus musculus [38] = test: Percent change from vehicle in locomotor activity in mice at 10 mg/kg (ip) in 3 h; assay type: functional
Mus musculus [39] = test: Percent change from vehicle in locomotor activity in mice at 10 mg/kg (ip) in 4 h; assay type: functional
Rattus norvegicus [40] = test: Drug discrimination effect of compound in rats, expressed as percent of rats choosing the cocaine lever at dose 3 mg/kg (ip); assay type: functional
Rattus norvegicus [41] = test: Drug discrimination effect of compound in rats, expressed as percent of rats choosing the cocaine lever at dose 0.56 mg/kg (ip); assay type: functional
Rattus norvegicus [42] = test: Drug discrimination effect of compound in rats, expressed as percent of rats choosing the cocaine lever at dose 17 mg/kg (ip); assay type: functional
Rattus norvegicus [43] = test: Drug discrimination effect of compound in rats, expressed as percent of rats choosing the cocaine lever at dose 1.7 mg/kg (ip); assay type: functional
Rattus norvegicus [44] = test: Drug discrimination effect of compound in rats, expressed as percent of rats choosing the cocaine lever at dose 5.6 mg/kg (ip); assay type: functional

T2 sequence (Q9WTR4 whole entry): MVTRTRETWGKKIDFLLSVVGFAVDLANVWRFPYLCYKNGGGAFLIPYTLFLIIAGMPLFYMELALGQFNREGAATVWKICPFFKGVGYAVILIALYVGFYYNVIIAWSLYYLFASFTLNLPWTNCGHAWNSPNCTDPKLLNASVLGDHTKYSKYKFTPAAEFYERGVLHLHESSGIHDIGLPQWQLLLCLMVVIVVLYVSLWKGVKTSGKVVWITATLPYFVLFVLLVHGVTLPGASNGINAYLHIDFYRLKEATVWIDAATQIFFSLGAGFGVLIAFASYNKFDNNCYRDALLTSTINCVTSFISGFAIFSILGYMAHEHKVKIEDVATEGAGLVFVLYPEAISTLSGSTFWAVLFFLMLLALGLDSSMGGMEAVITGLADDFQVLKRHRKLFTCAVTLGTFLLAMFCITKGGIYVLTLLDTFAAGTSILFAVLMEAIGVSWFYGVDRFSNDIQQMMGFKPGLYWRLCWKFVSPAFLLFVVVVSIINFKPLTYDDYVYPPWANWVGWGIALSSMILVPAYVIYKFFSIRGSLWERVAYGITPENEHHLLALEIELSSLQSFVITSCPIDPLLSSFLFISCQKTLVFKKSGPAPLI
Chain of Sodium-dependent dopamine transporter (P23977 whole entry): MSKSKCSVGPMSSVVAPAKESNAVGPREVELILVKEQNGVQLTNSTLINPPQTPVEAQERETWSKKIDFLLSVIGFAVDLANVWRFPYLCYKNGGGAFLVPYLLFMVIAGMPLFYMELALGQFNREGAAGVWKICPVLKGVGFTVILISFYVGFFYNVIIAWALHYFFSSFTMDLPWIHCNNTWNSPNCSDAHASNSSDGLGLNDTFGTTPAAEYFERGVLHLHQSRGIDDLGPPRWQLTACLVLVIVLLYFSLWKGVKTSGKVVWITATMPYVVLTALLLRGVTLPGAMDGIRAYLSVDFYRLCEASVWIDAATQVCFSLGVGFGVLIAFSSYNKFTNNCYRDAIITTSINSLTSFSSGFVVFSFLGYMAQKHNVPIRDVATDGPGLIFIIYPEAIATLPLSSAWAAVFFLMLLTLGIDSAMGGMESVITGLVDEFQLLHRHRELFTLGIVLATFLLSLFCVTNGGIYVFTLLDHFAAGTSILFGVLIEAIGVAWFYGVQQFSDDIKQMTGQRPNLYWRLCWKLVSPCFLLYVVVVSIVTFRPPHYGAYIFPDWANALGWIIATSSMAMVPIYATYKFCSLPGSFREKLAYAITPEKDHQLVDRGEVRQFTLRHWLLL
T1 sequence (P31652 whole entry): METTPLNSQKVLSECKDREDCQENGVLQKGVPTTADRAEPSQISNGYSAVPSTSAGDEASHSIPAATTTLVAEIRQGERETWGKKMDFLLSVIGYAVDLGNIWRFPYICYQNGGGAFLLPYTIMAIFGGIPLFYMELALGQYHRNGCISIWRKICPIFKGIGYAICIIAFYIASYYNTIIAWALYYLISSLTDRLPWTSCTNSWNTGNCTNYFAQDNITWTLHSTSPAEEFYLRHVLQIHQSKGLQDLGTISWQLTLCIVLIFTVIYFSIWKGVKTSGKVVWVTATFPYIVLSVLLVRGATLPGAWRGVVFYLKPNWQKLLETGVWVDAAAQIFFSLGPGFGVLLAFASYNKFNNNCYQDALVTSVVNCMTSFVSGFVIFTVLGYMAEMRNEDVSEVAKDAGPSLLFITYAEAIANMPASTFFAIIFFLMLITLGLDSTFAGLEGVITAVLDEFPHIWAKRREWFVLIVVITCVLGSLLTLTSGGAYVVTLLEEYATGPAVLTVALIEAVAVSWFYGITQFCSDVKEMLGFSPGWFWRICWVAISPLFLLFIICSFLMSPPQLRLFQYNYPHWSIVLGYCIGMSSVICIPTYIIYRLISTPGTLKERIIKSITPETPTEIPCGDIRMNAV

| SMILES | Change (Mus musculus [1]) | Ratio (Mus musculus [3]) | Change (Mus musculus [4]) | Change (Mus musculus [5]) | Ki [6] | Change (Mus musculus [7]) | Change (Mus musculus [9]) | IC50 [11] | Ki [12] | ED50 (Mus musculus [13]) | IC50 [14] | Change (Mus musculus [15]) | Change (Mus musculus [16]) | Change (Mus musculus [17]) | IC50 [18] | ED50 (Rattus norvegicus [20]) | Drug discrimination effect (Rattus norvegicus [23]) | Change (Mus musculus [24]) | Change (Mus musculus [25]) | Change (Mus musculus [26]) | also measured |
| --- | --- | --- | --- | --- | --- | --- | --- | --- | --- | --- | --- | --- | --- | --- | --- | --- | --- | --- | --- | --- | --- |
| Cc1cc(C2C(c3ccc(Cl)cc3)CC3CCC2N3C)on1 (centres undefined) | 735% | 1.2 | 926% | 981% | 0.052 µM | 526% | 392% | 0.00059 µM | 0.109 µM | 0.2 mg/kg | 0.572 µM | 354% | 434% | 543% | 0.181 µM | 0.21 mg/kg | 88% |  |  |  | Change (Mus musculus [2]): 48%; Drug discrimination effect (Rattus norvegicus [8]): 25%; Drug discrimination effect (Rattus norvegicus [10]): 0%; Change (Mus musculus [19]): 92%; Change (Mus musculus [21]): -23%; Change (Mus musculus [22]): 38% |
| Cc1ccc(C2CC3CCC(C2c2cc(C)no2)N3C)cc1 (centres undefined) | 75% | 1.1 | 392% | 78% | 0.348 µM | 156% | 48% | 0.00093 µM | 0.153 µM | 1.1 mg/kg |  | 140% | 413% | 341% | 0.254 µM | 0.28 mg/kg | 83% | 986% | 221% | 478% | Drug discrimination effect (Rattus norvegicus [8]): 0%; Drug discrimination effect (Rattus norvegicus [10]): 13%; Change (Mus musculus [27]): 552% |
| Cc1ccc(C2CC3CCC(C2c2cc(-c4ccc(Cl)cc4)no2)N3C)cc1 (centres undefined) | -58% |  | 33% |  |  | -20% | 45% | 0.00874 µM | 3.99 µM |  | > 100 µM | -35% |  | 5% | 6.98 µM |  |  | 7% | -1% | 30% | Change (Mus musculus [28]): 38%; Change (Mus musculus [29]): 79%; Change (Mus musculus [30]): -3%; Drug discrimination effect (Rattus norvegicus [31]): 0%; Change (Mus musculus [5]; 1 mg/kg): 24% and 27%; ED50 (Mus musculus [32]): inactive; Change (Mus musculus [33]): -1%; Drug discrimination effect (Rattus norvegicus [34]): 0%; Drug discrimination effect (Rattus norvegicus [35]): 0%; Change (Mus musculus [36]): -26%; Change (Mus musculus [37]): 52%; Change (Mus musculus [38]): -45%; Change (Mus musculus [39]): -20%; Change (Mus musculus [27]): 39%; Drug discrimination effect (Rattus norvegicus [40]): 13% |
| CCc1cc(C2C(c3ccc(Cl)cc3)CC3CCC2N3C)on1 (centres undefined) | 224% | 2.1 | 1708% | 778% | 0.281 µM | 505% | 208% | 0.0005 µM | 0.072 µM | 0.4 mg/kg | 3.09 µM | 284% | 1900% | 954% | 0.12 µM | 0.48 mg/kg | 0% |  |  |  | Change (Mus musculus [2]): 82%; Drug discrimination effect (Rattus norvegicus [31]): 71%; Drug discrimination effect (Rattus norvegicus [41]): 75%; Change (Mus musculus [19]): 224%; Change (Mus musculus [21]): 103%; Change (Mus musculus [22]): 184% |
| Cc1ccc(C2CC3CCC(C2c2cc(-c4ccc(F)cc4)no2)N3C)cc1 (centres undefined) |  | 0.4 |  |  |  |  |  | 0.00645 µM | 0.552 µM | 6.3 mg/kg | > 100 µM |  |  |  | 0.917 µM | 7.27 mg/kg |  | 148% | 140% | 105% | Change (Mus musculus [28]): 383%; Change (Mus musculus [29]): 387%; Change (Mus musculus [30]): 268%; Change (Mus musculus [33]): 117%; Drug discrimination effect (Rattus norvegicus [34]): 25%; Drug discrimination effect (Rattus norvegicus [42]): 88%; Drug discrimination effect (Rattus norvegicus [43]): 0%; Change (Mus musculus [36]): 192%; Change (Mus musculus [37]): 179%; Change (Mus musculus [38]): 84%; Drug discrimination effect (Rattus norvegicus [44]): 25%; Change (Mus musculus [39]): 148%; Change (Mus musculus [27]): 80% |

Reference: ChEMBL document CHEMBL1148376, “Synthesis, monoamine transporter binding properties, and behavioral pharmacology of a series of 3beta-(substituted phenyl)-2beta-(3'-substituted isoxazol-5-yl)tropanes” (J Med Chem, 2004)
